Results published in ChEMBL document CHEMBL4706745, “Balanced Intersystem Crossing in Iodinated Silicon-Fluoresceins Allows New Class of Red Shifted Theranostic Agents” (ACS Med Chem Lett, 2021).
Active and inactive are the calls of the source. The calls are words filed in the database; no cut-off is given here.

How the values were obtained:
MDA-MB-231 [1] = experiment: Phototoxicity against human MDA-MB-231 cells assessed as reduction in cell viability irradiated with 595 and 630 nanometer LED light and further incubated for 24 hrs by MTT assay; assay type: functional, cell-based; conditions: dose 0.5-20 µM
Procedure, shortened: (§1)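 MTT viability assay. Cells incubated with 0.5–20 μM, then irradiated with a 595 nm (9.83 mW/cm2) or 630 nm (24.3 mW/cm2) LED for 1 or 2 h, followed by 23 or 22 h dark respectively. Light alone and vehicle controls included. Mean ± SD, n = 4.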

HCT-116 [2] = experiment: Phototoxicity against human HCT-116 cells assessed as reduction in cell viability irradiated with 595 and 630 nanometer LED light and further incubated for 24 hrs by MTT assay; assay type: functional, cell-based; conditions: dose 0.5-20 µM; procedure, shortened: as §1
MDA-MB-231 [3] = experiment: Cytotoxicity against human MDA-MB-231 cells assessed as reduction in cell viability at 0.5 to 20 uM incubated for 24 hrs by MTT assay; assay type: cell-based; conditions: mda-mb-231, 24 h, dose 0.5-20 µM
Procedure, shortened: (§2)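 Cells exposed to 0.5–20 μM for 24 h in the dark, then assessed by MTT for viability. Vehicle control included. Mean ± SD, n = 4.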

HCT-116 [4] = experiment: Cytotoxicity against human HCT-116 cells assessed as reduction in cell viability at 0.5 to 20 uM incubated for 24 hrs by MTT assay; assay type: cell-based; conditions: hct-116, 24 h, dose 0.5-20 µM; procedure, shortened: as §2
MDA-MB-231 [5] = experiment: Induction of ROS generation in human MDA-MB-231 cells at 5 uM irradiated with 595 +/- 5 nanometer LED light for 2 hr by DCFH2-DA staining based confocal microscopic analysis; assay type: functional, cell-based
Procedure, shortened: (§3)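 Cells loaded with 5 μM compound and the ROS sensor DCFH2-DA; kept dark or irradiated with a 595 nm LED for 2 h, with or without NaN3 as singlet oxygen quencher. Green emission imaged by confocal microscopy. Controls: DMSO 0.5% vehicle and H2O2 (500 μM, 2 h) as positive control.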

HCT-116 [6] = experiment: Induction of ROS generation in human HCT-116 cells at 5 uM irradiated with 595 +/- 5 nanometer LED light for 2 hr by DCFH2-DA staining based confocal microscopic analysis; assay type: functional, cell-based; procedure, shortened: as §3
MDA-MB-231 [7] = experiment: Induction of ROS generation in human MDA-MB-231 cells at 5 uM incubated for 2 hr by DCFH2-DA staining based confocal microscopic analysis; assay type: cell-based; conditions: mda-mb-231, 2 h; procedure, shortened: as §3
HCT-116 [8] = experiment: Induction of ROS generation in human HCT-116 cells at 5 uM incubated for 2 hr by DCFH2-DA staining based confocal microscopic analysis; assay type: cell-based; conditions: hct-116, 2 h; procedure, shortened: as §3
MDA-MB-231 [9] = experiment: Induction of apoptosis in human MDA-MB-231 cells assessed as increase in necrotic cells at 5 uM irradiated with 595 +/- 5 nanometer LED light for 2 hrs by annexin V-FITC and PI staining based confocal microscopic analysis; assay type: functional, cell-based
Procedure, shortened: (§4)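 Cells treated with 5 μM and either kept dark or irradiated 2 h with a 595 nm LED, with or without NaN3. Annexin V-FITC (early apoptosis) and PI (late apoptosis/necrosis) staining 30 min after PDT, then confocal imaging. DMSO 0.5% vehicle control.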

HCT-116 [10] = experiment: Induction of apoptosis in human HCT-116 cells assessed as increase in necrotic cells at 5 uM irradiated with 595 +/- 5 nanometer LED light for 2 hrs by annexin V-FITC and PI staining based confocal microscopic analysis; assay type: functional, cell-based; procedure, shortened: as §4
[11] = Drug uptake in human MDA-MB-231 cells assessed as cytosolic red emission at 5 uM incubated for 2 hrs by Hoechst-33342 staining based confocal microscopic analysis; assay type: ADME, cell-based; conditions: mda-mb-231, 2 h
Procedure, shortened: (§5)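 Cells incubated with 5 μM for 2 h and washed before confocal imaging of intracellular red emission.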

[12] = Drug uptake in human HCT-116 cells assessed as cytosolic red emission at 5 uM incubated for 2 hrs by Hoechst-33342 staining based confocal microscopic analysis; assay type: ADME, cell-based; conditions: hct-116, 2 h; procedure, shortened: as §5
[13] = Induction of singlet oxygen generation in DMSO/ADMDA solution assessed as decrease in ADMDA absorption irradiated with 595 nanometer LED light at 5 uM; assay type: functional
Procedure, shortened: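 5 μM compound mixed with the water-soluble trap ADMDA in oxygen-saturated PBS (pH 7.4, 0.5% DMSO), then LED irradiated (595 nm at 9.83 mW/cm2). Decrease in ADMDA absorption monitored, with the first 40 s kept in the dark.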

[14] = Induction of singlet oxygen generation in DMSO solution using singlet oxygen sensor green assessed as increase in SOSG intensity irradiated with 595 nanometer LED light at 5 uM; assay type: functional
Procedure, shortened: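 5 μM compound with singlet oxygen sensor green (SOSG); increase in SOSG emission monitored during 595 nm LED irradiation (9.83 mW/cm2).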

[15] = Induction of singlet oxygen generation in DMSO/ADMDA solution assessed as decrease in ADMDA absorption irradiated with 630 nanometer LED light at 5 uM; assay type: functional
[16] = Induction of singlet oxygen generation in DMSO solution using singlet oxygen sensor green assessed as increase in SOSG intensity irradiated with 630 nanometer LED light at 5 uM; assay type: functional
[17] = Photostability in pH 7.4 PBS buffer at 614/630 nanometer irradiated with 595 nanometer LED light for 2 hrs by measuring fluorescence peak; assay type: physicochemical; conditions: pH 7.4, 2 h
Procedure, shortened: (§6)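 Absorption at 614 nm and emission at 630 nm tracked under continuous 595 or 630 nm LED irradiation for 2 h in PBS (pH 7.4, 0.5% DMSO).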

[18] = Photostability in pH 7.4 PBS buffer at 614/630 nanometer irradiated with 630 nanometer LED light for 2 hrs by measuring fluorescence peak; assay type: physicochemical; conditions: pH 7.4, 2 h; procedure, shortened: as §6
MDA-MB-231 [19] = experiment: Induction of apoptosis in human MDA-MB-231 cells at 5 uM irradiated with 595 +/- 5 nanometer LED light for 2 hrs in presence of NaN3 by annexin V-FITC and PI staining based confocal microscopic analysis; assay type: functional, cell-based; procedure, shortened: as §4
HCT-116 [20] = experiment: Induction of apoptosis in human HCT-116 cells at 5 uM irradiated with 595 +/- 5 nanometer LED light for 2 hrs in presence of NaN3 by annexin V-FITC and PI staining based confocal microscopic analysis; assay type: functional, cell-based; procedure, shortened: as §4
[21] = Induction of singlet oxygen generation in pH 7.4 DMSO solution at 614 nanometer assessed as singlet oxygen quantum yield irradiated with 595 nanometer LED light; assay type: functional
[22] = Induction of singlet oxygen generation in pH 7.4 DMSO solution at 614 nanometer assessed as singlet oxygen quantum yield irradiated with 630 nanometer LED light; assay type: functional
[23] = Fluorescence property of the compound in pH 7.4 PBS buffer assessed as fluorescence quantum yield by fluorescence spectrophotometric method; assay type: physicochemical

In the case of `C[Si]1(C)C2=C(I)C(=O)C(I)=CC2=C(c2ccccc2C(=O)O)c2cc(I)c(O)c(I)c21`, the inhibition (MDA-MB-231 [1]) is reported as “Dose-dependent effect”, the inhibition (HCT-116 [2]) is reported as “Dose-dependent effect” and the Activity (MDA-MB-231 [3]) is reported as “Non-Toxic”. For the same compound, the Activity (HCT-116 [4]) was “Non-Toxic”, the Activity (MDA-MB-231 [5]) was “Active” and the Activity (HCT-116 [6]) was “Active”. The Activity (MDA-MB-231 [7]) was “Non-Toxic”, the Activity (HCT-116 [8]) was “Non-Toxic” and the Activity (MDA-MB-231 [9]) was “inactive”. The Activity (HCT-116 [10]) was “inactive”, the Drug uptake [11] was “Active” and the Drug uptake [12] was “Active”. The Activity [13] was “Active”, the Activity [14] was “Active” and the Activity [15] was “Active”. For the same compound, the Activity [16] was “Active”, the Stabilty [17] was “Stable” and the Stabilty [18] was “Stable”. For the same compound, the Activity (MDA-MB-231 [19]) was “inactive”, the Activity (HCT-116 [20]) was “inactive” and the Activity [21] was 45%. The Activity [22] was 30% and the Activity [23] was 11%.
